# Results published in PubChem BioAssay.
# Active and inactive are the calls of the source.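 The calls were made as follows: active = a full or partial loss of lipid-probe fluorescence in the fish gall bladder, intestine or both, judged by eye; inactive = no fluorescence loss, or compound toxic to the fish.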
# Assay: inhibitors of larval lipid processing in zebrafish, primary screen, whole organism, PED6 fluorescence, gall bladder and intestine (AID 686);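 also: larvae 5 to 7 days old with five fish per well; signal comes from phospholipase A2 cleavage of quenched PED6 carried via bile; overnight exposure to compound and PED6 before scoring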
# Details: Zebrafish larvae PED6 lipid processing, fluorescence scoring; screened at 20 µM (by protocol)
# Procedure, shortened: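 Test system – live zebrafish larvae aged 5-7 days, whole organism · Buffer or medium – E3 fish medium · Reagent – quenched phospholipase substrate PED6, 100 nM final, ingested by larvae · Doses – 20 µM single dose · Incubation – overnight compound and PED6 incubation · Technique – visual fluorescence microscopy scoring of gall bladder, gut · Read-out basis – visual per-well fluorescence inhibition score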
row,SMILES,outcome
1,Cc1nnc2n(-c3ccccc3)c(=O)c3c4c(sc3n12)CCCC4,inactive
2,Cc1c(NC(=O)c2ccc(=O)oc2)c(=O)n(-c2ccccc2)n1C,inactive
3,Cc1nc2sc(C#N)c(N)c2c2c1CCCC2,inactive
4,Fc1ccc(-c2cnc[nH]2)cc1,inactive
5,CC(CCc1ccccc1)NCC(O)c1ccc(O)c(C(N)=O)c1 (centres undefined),inactive
6,CCOC(=O)c1ccc2nc(NC(NC(C)=O)(C(=O)OC)C(F)(F)F)sc2c1 (centres undefined),inactive
7,COc1cccc(N2C(=O)C(O)=C(C(C)=O)C2c2ccc(OC)c(OC)c2)c1 (centres undefined),inactive
8,CCCCOc1ccccc1C(=O)NCCCC(=O)O,active; weak signal in gallbladder and intestine
9,COc1ccc(CCn2c(=N)c(C#N)cc3c(=O)n4ccccc4nc32)cc1,inactive
10,O=C(NC1CCS(=O)(=O)C1)c1c(NC(=O)C2COc3ccccc3O2)sc2c1CCCC2 (centres undefined),inactive
11,Cc1nn(-c2ccccc2)c2c1C(=O)NC(=O)C(C)(C)C2,inactive
12,O=C(Nc1ccccn1)NC(C(F)(F)F)C(F)(F)F,inactive
13,CCC(NC(=O)Nc1cc(OC)c(OC)c(OC)c1)(C(F)(F)F)C(F)(F)F,inactive
14,COC(=O)C(NC(C)=O)(Nc1ccccn1)C(F)(F)F (centres undefined),inactive
15,CC1(C)CNC(=O)c2sc(N3CCOCC3)nc2C1,inactive
16,CCN1CCc2c(C#N)c(N3CCCCC3)nc(NCc3ccccc3)c2C1,inactive
17,CCOC(=O)CNC(=O)Nc1ccccc1C(=O)OC,inactive
18,CCn1nc(NC(=O)c2cccnc2)c2cc3ccccc3nc21,inactive
19,Cn1c(=O)n(Cc2ccccc2)c(=O)c2c1nc(NCC1CCCO1)n2Cc1ccccc1 (centres undefined),inactive
